Test results taken from ChEMBL document CHEMBL1255454, “Systematic approach to optimizing specifically targeted antimicrobial peptides against Streptococcus mutans” (2010).
Active and inactive are the calls of the source. The rule behind the calls is not given here.

Tests used:
[1] = Antimicrobial activity against Streptococcus gordonii Challis DL1 after 16 to 20 hrs by broth microdilution assay; assay type: functional, Streptococcus gordonii str. Challis
Procedure, shortened: (§1)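 Broth microdilution. Twofold peptide dilutions were made in 50% BHI–50% sterile water for oral streptococci and in 1× Mueller-Hinton broth for the other bacteria. First round 500 to 0.97 µg/ml; a second round of 64 to 0.5 µg/ml was run in some cases, reporting its mode. Inoculum ~1 × 10^5 CFU/ml, 37°C for 16–20 h. Read A600; MIC taken as complete inhibition or ≥90% turbidity reduction versus peptide-free control.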

Streptococcus mitis [2] = experiment: Antimicrobial activity against Streptococcus mitis ATCC 903 at 25 ug/ml after 30 mins by time-kill assay; assay type: functional, organism-based
Procedure, shortened: (§2)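 Time-kill. Overnight cultures were diluted in BHI to A600 0.08 and treated with peptide at 25 µg/ml for 30 s to 2 h. Aliquots were diluted 1:50 in BHI, held on ice, plated and counted after 24 h as surviving CFU/ml. Three independent experiments, mean with SD; unpaired Student t test.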

Streptococcus sanguinis [3] = experiment: Antimicrobial activity against Streptococcus sanguinis NY101 at 25 ug/ml after 30 mins by time-kill assay; assay type: functional, organism-based; procedure, shortened: as §2
Streptococcus mutans [4] = experiment: Antimicrobial activity against Streptococcus mutans UA159 assessed as inhibition of bacterial biofilm formation at 25 uM after 3 mins by fluorescence assay; assay type: functional
Procedure, shortened: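 S. mutans UA159 overnight culture was diluted 1:5,000 in TH with 1% sucrose and grown as biofilm for 24 h. Biofilms were exposed 3 min at room temperature to 25 µM fluorescein-labelled peptide in HEPES/NaHCO3/NaCl/MgCl2 buffer with 0.1% CTAB, pH 7.4, then washed twice. Green fluorescence images were taken and biofilm-associated green pixels quantified as binding intensity units.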

Streptococcus mitis [5] = experiment: Antimicrobial activity against Streptococcus mitis assessed as inhibition of bacterial biofilm formation at 50 uM after 10 mins; assay type: functional
Procedure, shortened: (§3)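 Mixed-species biofilms were grown 24 h at 37°C anaerobically in TH with 50% filter-sterilized pooled human saliva and 1% sucrose. Inoculum: S. mutans JM11 at 1 × 10^6 CFU/well plus S. oralis, S. gordonii, S. sanguinis, S. mitis and S. salivarius at 2 × 10^5 CFU/well each. Survivors were plated on TH agar for total streptococci and on TH agar with 800 µg/ml spectinomycin for JM11. Detection limit 100 CFU/ml.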

Streptococcus mutans [6] = experiment: Antimicrobial activity against Streptococcus mutans UA159 after 16 to 20 hrs by broth microdilution assay; assay type: functional; procedure, shortened: as §1
Streptococcus oralis = experiment: Antimicrobial activity against Streptococcus oralis assessed as inhibition of bacterial biofilm formation at 50 uM after 10 mins; assay type: functional; procedure, shortened: as §3
Streptococcus gordonii = experiment: Antimicrobial activity against Streptococcus gordonii assessed as inhibition of bacterial biofilm formation at 50 uM after 10 mins; assay type: functional; procedure, shortened: as §3
Streptococcus mutans [7] = experiment: Antimicrobial activity against Streptococcus mutans UA159 at 25 ug/ml after 30 mins by time-kill assay; assay type: functional; procedure, shortened: as §2
Streptococcus mitis [8] = experiment: Antimicrobial activity against Streptococcus mitis ATCC 903 after 16 to 20 hrs by broth microdilution assay; assay type: functional; procedure, shortened: as §1
Streptococcus sanguinis [9] = experiment: Antimicrobial activity against Streptococcus sanguinis assessed as inhibition of bacterial biofilm formation at 50 uM after 10 mins; assay type: functional; procedure, shortened: as §3
Streptococcus sanguinis [10] = experiment: Antimicrobial activity against Streptococcus sanguinis NY101 after 16 to 20 hrs by broth microdilution assay; assay type: functional; procedure, shortened: as §1
Streptococcus salivarius = experiment: Antimicrobial activity against Streptococcus salivarius assessed as inhibition of bacterial biofilm formation at 50 uM after 10 mins; assay type: functional; procedure, shortened: as §3
Streptococcus mutans [11] = experiment: Antimicrobial activity against Streptococcus mutans JM11 assessed as inhibition of bacterial biofilm formation at 50 uM after 10 mins; assay type: functional; procedure, shortened: as §3
Streptococcus mutans [12] = experiment: Antimicrobial activity against Streptococcus mutans UA159 assessed as inhibition of viability of bacterial biofilm at 25 ug/ml treated for 1 min measured after 4 hrs; assay type: functional
Procedure, shortened: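 S. mutans biofilms were seeded from overnight culture diluted 1:50 in TH broth with 0.5% sucrose, centrifuged, and grown 4 h anaerobically at 37°C. They were exposed to peptide in 1× PBS for about 1 min, washed, and given fresh TH broth without sucrose. Recovery was read as A600 after 4 h anaerobic incubation at 37°C. Three experiments; unpaired t test.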

Pseudomonas aeruginosa = experiment: Antimicrobial activity against Pseudomonas aeruginosa PAK after 16 to 20 hrs by broth microdilution assay; assay type: functional; procedure, shortened: as §1
Staphylococcus aureus = experiment: Antimicrobial activity against methicillin-resistant Staphylococcus aureus after 16 to 20 hrs by broth microdilution assay; assay type: functional
Procedure, shortened: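 MRSA grown aerobically in BHI at 37°C. Broth microdilution: 2-fold peptide dilutions in 1× Mueller-Hinton broth, first round 500 to 0.97 µg/ml; if activity below 62.5 µg/ml, sometimes a second round at 64 to 0.5 µg/ml, reporting the mode. Inoculum ~1 × 10^5 CFU/ml, 37°C for 16-20 h. A600 read. MIC = lowest concentration giving complete inhibition or ≥90% turbidity reduction versus peptide-free control.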

[13] = system: Streptococcus gordonii str. Challis; experiment: Antimicrobial activity against Streptococcus gordonii Challis DL1 at 25 ug/ml after 30 mins by time-kill assay; assay type: functional; procedure, shortened: as §2

| Substance | MIC [1] [µg/mL] | Activity (Streptococcus mitis [2]) | Activity (Streptococcus sanguinis [3]) | inhibition (Streptococcus mutans [4]) | inhibition (Streptococcus mitis [5]) | MIC (Streptococcus mutans [6]) [µg/mL] | inhibition (Streptococcus oralis) | inhibition (Streptococcus gordonii) | Activity (Streptococcus mutans [7]) | MIC (Streptococcus mitis [8]) [µg/mL] | inhibition (Streptococcus sanguinis [9]) | MIC (Streptococcus sanguinis [10]) [µg/mL] | inhibition (Streptococcus salivarius) | inhibition (Streptococcus mutans [11]) | inhibition (Streptococcus mutans [12]) | MIC (Pseudomonas aeruginosa) [µg/mL] | MIC (Staphylococcus aureus) [µg/mL] | Activity [13] |
| --- | --- | --- | --- | --- | --- | --- | --- | --- | --- | --- | --- | --- | --- | --- | --- | --- | --- | --- |
| H-FIKHFIHRFGGGFKKFWKWFRRF-NH2 | 62.5 | Active | Active | Active | inactive | 4 | inactive | inactive | Active | 32 | inactive | 16 | inactive | Active | Active | 62.5 | 16 | Active |
| H-FKKFWKWFRRF-NH2 | 16 | Active | Active | Active | inactive | 8 | inactive | inactive | Active | 16 | inactive | 32 | inactive | Active | Active | 32 | 16 | Active |
